Source: ChEMBL document CHEMBL2029271, “Design and synthesis of cannabinoid receptor 1 antagonists for peripheral selectivity” (J Med Chem, 2012)

Assays:
Cannabinoid receptor 1 [1] = molecular target: T1, Cannabinoid receptor 1 (Homo sapiens, UniProt P21554); assay: biochemical; format: cell-based, CHO-K1
Cannabinoid receptor 2 = Cannabinoid receptor 2 (Homo sapiens, UniProt P34972); assay: Displacement of [3H]CP55940 from CB2 receptor expressed in CHO-K1 cells; format: cell-based
Homo sapiens = species on record: Homo sapiens; assay: Selectivity ratio of Ki for CB2 receptor to Ki for human CB1 receptor
MDCK = assay: Permeability from apical to basal side of MDCK cells expressing human mdr1 gene; format: ADME, cell-based, Canis lupus familiaris; conditions: dog
Method in brief: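 MDCK-mdr1 cells grown 4 days to confluence on Transwell-type filters in DMEM/F12 with 10% FBS and antibiotics. Compound added apically at 3.16 μM in HBSS with 25 mM D-glucose, HEPES-buffered to pH 7.4; 1 hr at 37°C. Apical and basal samples collected and analysed by LC-MS/MS (MRM).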

Plasma [2] = assay: Metabolic stability in human plasma assessed as compound remaining at 10 uM preincubated for 5 mins measured after 60 mins; format: ADME, cell-free; conditions: 1 h
Method in brief: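 Human plasma, 1 ml per sample at 37°C, 5 min pre-incubation, then compound at 10 μM final, sampled at 0, 30 and 60 min. Reactions stopped with acetonitrile; LC-MS/MS (MRM) quantitation with standards in blank matrix; % parent remaining at 60 min.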

[3] = (§1) Plasma concentration in Sprague-Dawley rat at 10 mg/kg, po after 30 mins; format: ADME, organism-based; set-up: dose 10 mg/kg, route oral; conditions: Sprague-Dawley, plasma
Method in brief: (§2)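 Orally dosed male Sprague Dawley rats (7–8 weeks; 10 mg/kg in corn oil) sampled by tail vein at 30 minutes. Plasma acetonitrile-precipitated with reserpine internal standard; supernatant injected undiluted for LC-MS/MS, with standards in blank plasma.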

[4] = Plasma concentration in Sprague-Dawley rat at 10 mg/kg, po after 60 mins; format: ADME, organism-based; set-up: dose 10 mg/kg, route oral
Method in brief: (§3)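 Male Sprague Dawley rats, 7–8 weeks old, dosed 10 mg/kg orally (corn oil) or ip (1:1:18 ethanol:cremophor:saline). Plasma collected 1 hour post-dose, acetonitrile-precipitated with reserpine internal standard, supernatant diluted in 50:50 methanol:water, quantified by LC-MS/MS against standards in blank plasma.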

[5] = Plasma concentration in Sprague-Dawley rat at 10 mg/kg, ip after 60 mins; format: ADME, organism-based; set-up: dose 10 mg/kg, route intraperitoneal
Method in brief: as §3

[6] = (§4) Drug uptake in Sprague-Dawley rat brain at 10 mg/kg, po after 60 mins; format: ADME, organism-based; set-up: dose 10 mg/kg, route oral; conditions: Sprague-Dawley, brain, read-out: Drug uptake
Method in brief: (§5)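 Male Sprague Dawley rats, 7–8 weeks old, given 10 mg/kg orally (corn oil) or ip (1:1:18 ethanol:cremophor:saline). Brain taken 1 hour post-dose; left lobe homogenized in 50:50 ethanol:water, protein-precipitated with acetonitrile plus reserpine internal standard, analysed by LC-MS/MS against standards in blank brain homogenate.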

[7] = Drug uptake in Sprague-Dawley rat brain at 10 mg/kg, ip after 60 mins; format: ADME, organism-based; set-up: dose 10 mg/kg, route intraperitoneal; conditions: read-out: Drug uptake
Method in brief: as §5

Nucleic Acid [8] = assay: Ratio of drug level in brain to plasma in Sprague-Dawley rat at 10 mg/kg, ip after 60 mins; format: ADME, organism-based; set-up: dose 10 mg/kg, route intraperitoneal; conditions: 1 h
Method in brief: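 Male Sprague Dawley rats, 7–8 weeks, given 10 mg/kg ip in 1:1:18 ethanol:cremophor:saline; plasma and brain taken at 1 h. Plasma and left-lobe brain homogenate (50:50 ethanol:water) protein-precipitated with acetonitrile, reserpine internal standard; LC-MS/MS MRM vs standards in blank matrices; brain:plasma concentration ratio.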

Nucleic Acid [9] = assay: Ratio of drug level in brain to plasma in Sprague-Dawley rat at 10 mg/kg, po after 60 mins; format: ADME, organism-based; set-up: dose 10 mg/kg, route oral; conditions: 1 h
Method in brief: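 Male Sprague Dawley rats, 7–8 weeks, dosed orally at 10 mg/kg in corn oil; plasma and brain collected 1 h post-dose (tail-vein blood also at 30 min). Acetonitrile precipitation with reserpine internal standard, brain left lobe homogenized in 50:50 ethanol:water; LC-MS/MS MRM with blank-matrix standards; brain:plasma concentration ratio.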

Cannabinoid receptor 1 [10] = molecular target: T1, Cannabinoid receptor 1; conditions: CHO-K1
[11] = Metabolic stability in human hepatic S9 fraction assessed as compound remaining at 10 uM after 120 mins; format: ADME, Liver; conditions: s9, 2 h
Method in brief: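 Human hepatic S9 (1 mg/ml) with 10 μM final compound in 50 mM potassium phosphate pH 7.4, 3 mM MgCl2, NADPH regenerating system (NADP 1 mM, glucose-6-phosphate 5 mM, G6PDH 1 unit/ml). Triplicates sampled at 0, 15, 30, 60, 120 min; stopped with 3 volumes acetonitrile; LC-MS/MS (MRM) against matrix standard curves; % parent remaining at 120 min.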

Brain = assay: as §4; format: ADME, organism-based; set-up: dose 10 mg/kg, route oral; conditions: in vivo, 1 h, BLD = below limit of detection
Method in brief: as §5

Cannabinoid receptor 1 [12] = molecular target: T1, Cannabinoid receptor 1; assay: biochemical
Plasma [13] = assay: as §1; format: ADME, organism-based; set-up: dose 10 mg/kg, route oral; conditions: in vivo, 0.5 h, BLD = below limit of detection
Method in brief: as §2
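Throughout, for Ke: antagonism measured as blockade of CP55940-evoked intracellular Ca2+ rise, read fluorometrically, in cells additionally carrying Galphaq16.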

Sequence of Cannabinoid receptor 2 (P34972 whole entry): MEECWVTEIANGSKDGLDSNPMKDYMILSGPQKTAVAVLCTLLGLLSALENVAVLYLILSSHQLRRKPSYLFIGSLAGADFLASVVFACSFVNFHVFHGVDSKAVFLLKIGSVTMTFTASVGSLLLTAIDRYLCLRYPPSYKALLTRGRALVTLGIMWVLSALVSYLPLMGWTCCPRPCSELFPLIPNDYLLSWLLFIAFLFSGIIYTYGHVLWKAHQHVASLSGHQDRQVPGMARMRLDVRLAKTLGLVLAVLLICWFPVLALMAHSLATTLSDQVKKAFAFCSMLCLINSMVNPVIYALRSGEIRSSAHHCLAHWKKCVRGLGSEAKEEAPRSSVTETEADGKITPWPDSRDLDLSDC
T1 sequence (P21554 whole entry): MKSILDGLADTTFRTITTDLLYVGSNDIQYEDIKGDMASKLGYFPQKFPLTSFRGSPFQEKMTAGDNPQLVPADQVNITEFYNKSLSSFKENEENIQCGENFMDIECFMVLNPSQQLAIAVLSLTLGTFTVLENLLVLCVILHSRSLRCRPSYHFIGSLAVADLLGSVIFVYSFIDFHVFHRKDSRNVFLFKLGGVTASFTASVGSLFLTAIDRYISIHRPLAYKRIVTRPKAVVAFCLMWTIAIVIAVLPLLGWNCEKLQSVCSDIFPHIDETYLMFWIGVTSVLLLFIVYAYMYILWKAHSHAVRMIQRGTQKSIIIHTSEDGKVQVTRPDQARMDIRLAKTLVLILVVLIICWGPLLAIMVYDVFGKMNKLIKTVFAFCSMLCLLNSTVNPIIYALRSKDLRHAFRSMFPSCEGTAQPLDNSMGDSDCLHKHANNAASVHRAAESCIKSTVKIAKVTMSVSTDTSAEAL

Compound | Ki (Cannabinoid receptor 1 [1]) | Ki (Cannabinoid receptor 2) | Ratio Ki (Homo sapiens) | permeability (MDCK) | Stability (Plasma [2]) | concentration at 0.5 h [3] | concentration at 1 h [4] | concentration at 1 h [5] | concentration at 1 h [6] | concentration at 1 h [7] | BPR (Nucleic Acid [8]) | BPR (Nucleic Acid [9]) | Ke (Cannabinoid receptor 1 [10]) | Stability [11] | Drug uptake (Brain) | Ki (Cannabinoid receptor 1 [12]) | Cp (Plasma [13])
Cc1c(C(=O)NC2CCN(C(=O)NC(C)(C)C)CC2)nn(-c2ccc(Cl)cc2Cl)c1-c1ccc(Cl)cc1 | 14.7 nM | 3350 nM | 228 | < 1% | 71% | 5.08 ng/mL | 28 ng/mL | 67.4 ng/mL | 4.46 ng/mL | 25.5 ng/mL | 0.379 | 0.16 | 78 nM |  |  |  | 
Cc1c(C(=O)N2CCC(NC(=O)OC(C)(C)C)(c3ccccc3)CC2)nn(-c2ccc(Cl)cc2Cl)c1-c1ccc(Cl)cc1 |  |  | 49.9 | < 1% | > 90% |  |  |  |  |  |  |  | 20.2 nM | 88% |  |  | 
Cc1c(C(=O)N2CCC(NC(=O)NC(C)(C)C)(c3ccccc3)CC2)nn(-c2ccc(Cl)cc2Cl)c1-c1ccc(Cl)cc1 |  | 20000 nM | 425 | < 1% | > 90% | 3.72 ng/mL | 10.3 ng/mL | 386 ng/mL |  | 12.4 ng/mL | 0.032 |  | 2.4 nM | 88% | BLD |  | 
Cc1c(C(=O)N2CCC(C(N)=O)(c3ccccc3)CC2)nn(-c2ccc(Cl)cc2Cl)c1-c1ccc(Cl)cc1 |  |  | 1600 | 8% |  |  |  |  |  |  |  |  | 0.4 nM |  |  | 0.4 nM | 
Cc1c(C(=O)N2CCC(NC(=O)NCc3ccccc3)(c3ccccc3)CC2)nn(-c2ccc(Cl)cc2Cl)c1-c1ccc(Cl)cc1 | 43 nM | 17100 nM | 398 | < 1% | 82% |  |  |  |  |  |  |  | 2.1 nM | 18% |  |  | 
Cc1c(C(=O)NC2CCN(C(=O)OC(C)(C)C)CC2)nn(-c2ccc(Cl)cc2Cl)c1-c1ccc(Cl)cc1 | 2.9 nM | 2510 nM | 878 | < 1% | > 90% |  | 13.2 ng/mL | 197 ng/mL |  | 4.2 ng/mL | 0.0214 |  | 4.7 nM | > 90% | BLD |  | BLD
